In general, IC50 refers to the concentration that inhibits the measured activity by half. A word on the CC50: it is the concentration at which the toxic effect on the cells reaches its halfway point.

From article PMC3262452 (Virology, 2011) come the findings set out here.

The test system of one data set is WT HIV. The data set is described as follows: microbe, parasite or virus in culture. It is filed as cell-based, HIV-1.
For the next data set, the system named is AZT-R HIV. The data set can be described thus: microbe, parasite or virus in culture. The class given is cell-based, HIV-1.
For the next data set, the target named is wt HIV-1 RT RNase H (Human immunodeficiency virus type 1 group M subtype B, UniProt P04585). The data set can be described thus: In vitro RT-RNase H activity. The class given is biochemical. The note with it: read-out: IC50 RT-RNase H, recombinant HIV-1 RT.
A further data set has as its target HIV-1 RT DNA polymerase (Human immunodeficiency virus type 1 group M subtype B, UniProt P04585). The data set is described as follows: In vitro RT RNA-dependent DNA polymerase activity. The class given is biochemical. The note with it: read-out: IC50 RT-DNA polymerase, recombinant HIV-1 RT.
Data set [1] concerns HOS cells. The data set is described as follows: XTT cell viability assay. The note with it: read-out: CC50 XTT. The class given is cell-based, human. In short, it runs like this:
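HOS cells were grown in DMEM with 3.5% fetal bovine serum, 3.5% newborn calf serum and penicillin/streptomycin, then exposed to test compounds. Viability was measured with a commercial XTT kit, in which mitochondrial enzymes reduce the tetrazolium to an orange product read by absorbance. CC50 is the concentration killing half the HOS cells. Runs were done once or twice.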

Data set [2] deals with HOS cells. The data set is described as follows: ATP based luciferase assay. It is filed as cell-based, human. The note with it: for CC50: read-out: CC50 ATP-lite, HOS cells.
Where [3] appears, read: Human immunodeficiency virus 1, HOS, read-out: 3TC IC50.
Where [4] appears, read: Human immunodeficiency virus 1, HOS, read-out: AZT IC50.
Where [5] appears, read: Human immunodeficiency virus 1, HOS, read-out: AZT IC50 + NaN3.
[6] abbreviates: read-out: IC50 WT HIV, RNHI alone, HOS cells, luciferase based assay.
[7] abbreviates: read-out: IC50 AZT-R HIV, RNHI alone, HOS cells, luciferase based assay.

Read-outs that look alike come from different tables or passages of the source. Marks after values point to notes of the source that are not given here. A value given as a limit tells only on which side of the number the result lay.

Turning to `Nc1ccn([C@H]2CS[C@@H](CO)O2)c(=O)n1` [3TC, 2', 3'-dideoxy-3'-thiacytidine, reference compound], the “Fold decrease of 3TC IC50 by NVP” value in the data set with WT HIV is reported as 2 fold; with AZT-R HIV, around 2 fold. In addition, the IC50 in the data set with WT HIV (setting [3]) amounted to 8 ± 3 µM; in the data set with AZT-R HIV (setting [3]), 24 ± 14 µM.
For `Cc1cn([C@H]2C[C@H](N=[N+]=[N-])[C@@H](CO)O2)c(=O)[nH]c1=O` [AZT, zidovudine, reference compound], the IC50 with WT HIV (setting [4]) stood at 0.004 ± 0.003 µM; with WT HIV (setting [5]) it was 0.004 ± 0.002 µM; in the data set on AZT-R HIV (setting [4]), 0.041 ± 0.038 µM; with AZT-R HIV (setting [5]) it was 0.056 ± 0.037 µM. The “Fold decrease of AZT IC50 by NVP” value in the data set with WT HIV (WT HIV, 40 nM NVP, not statistically significant) is recorded as 1 fold; in the data set with AZT-R HIV (AZT-R HIV, 40 nM NVP, not statistically significant), 2 fold. In addition, the “Fold decrease of AZT IC50 by NaN3” value is given as 0 fold with WT HIV (WT HIV, 0.5 mM NaN3, not statistically significant) and 1.4 fold with AZT-R HIV (AZT-R HIV, 0.5 mM NaN3, not statistically significant).
Take `O=C1S/C(=C\c2ccc(O)c(O)c2)C(=O)N1c1ccc(O)cc1` [F0444-0019]: in the data set with WT HIV, the “effect of RNHI on the 3TC IC50 (fold increase)” value is ~ 3 fold. For the same compound, the “effect of RNHI on the AZT IC50 (fold increase)” value with WT HIV and in the data set with AZT-R HIV was ~ 5 fold each time. The IC50 with WT HIV (setting [6]) was 24 µM; in the data set with AZT-R HIV (setting [7]), 28 µM; on wt HIV-1 RT RNase H, 5 ± 1.8 µM; at HIV-1 RT DNA polymerase, 18.5 ± 5.9 µM. Moreover, the “effect of RNHI on the 3TC IC50” value with AZT-R HIV was “insignificant”. Besides, the values for the CC50 in the data set with HOS cells [1] and in the data set with HOS cells [2] were 24 ± 3 µM and 14 ± 6 µM, respectively. In the data set with HOS cells [2] (20 μM), the “% ATP relative to untreated HOS” value is listed as 36 ± 10%.
With `O=C1NC(=Nc2ccccc2O)S/C1=C/c1ccc(O)c(O)c1` [F0888-0058], the “effect of RNHI on the 3TC IC50 (fold increase)” value in the data set with WT HIV is reported as ~ 1.7 fold. Further, the “effect of RNHI on the AZT IC50 (fold increase)” value in the data set on WT HIV is reported as “no significant effect”; in the data set with AZT-R HIV it was 2 fold. For the same compound, the IC50 in the data set on WT HIV (setting [6]) is 34 µM; in the data set with AZT-R HIV (setting [7]), 30 µM; on wt HIV-1 RT RNase H, 5 ± 2.6 µM; at HIV-1 RT DNA polymerase, 29.6 ± 1.4 µM. Moreover, the “effect of RNHI on the 3TC IC50” value in the data set with AZT-R HIV is listed as “did not see a significant effect”. For the same compound, the CC50 in the data set with HOS cells [1] was determined as 16 ± 5 µM; with HOS cells [2], 14 ± 3 µM. In the data set with HOS cells [2] (20 μM), the “% ATP relative to untreated HOS” value came to 41 ± 4%.
On to `Cc1c[nH]c2c1C(c1ccc(O)c(O)c1)C(C#N)=C(N)O2` (stereo not shown) [F0915-1507], for which the “effect of RNHI on the AZT IC50 (fold increase)” value in the data set with WT HIV and in the data set on AZT-R HIV was “no significant effect” throughout. Further, the IC50 with WT HIV (setting [6]) was 50 µM; with AZT-R HIV (setting [7]), 49 µM; on wt HIV-1 RT RNase H, 5.8 ± 2.2 µM; on HIV-1 RT DNA polymerase, above 100 µM. Moreover, the CC50 is 52 µM with HOS cells [1] and 44 ± 14 µM in the data set with HOS cells [2]. Also, in the data set with HOS cells [2] (50 μM, one or two assays), the “% ATP relative to untreated HOS” value is 46^a %.
Turning to `O=C(CSc1ncccc1C(=O)O)c1ccc(O)c(O)c1` [F3253-0041], the figures for the “effect of RNHI on the AZT IC50 (fold increase)” value with WT HIV and in the data set with AZT-R HIV were “little to no effect” and “decreased the AZT IC50”, respectively. For the same compound, the IC50 in the data set with WT HIV (setting [6]) is 70 µM; with AZT-R HIV (setting [7]), 59 µM; at wt HIV-1 RT RNase H, 2.9 ± 1.1 µM; at HIV-1 RT DNA polymerase, above 100 µM. Besides, the CC50 in the data set with HOS cells [1] was determined as 370 µM; with HOS cells [2], 160 µM. The “% ATP relative to untreated HOS” value in the data set on HOS cells [2] (70 μM, one or two assays) was 92^a %.
Turning to `O=C(O)CC1CC(=O)Oc2c1ccc(O)c2O` (stereo not shown) [F3284-8495], the “effect of RNHI on the AZT IC50 (fold increase)” value with WT HIV is “little to no effect”; in the data set on AZT-R HIV, “decreased the AZT IC50”. The concentration for half-maximal inhibition (IC50) was 58 µM in the data set on WT HIV (setting [6]), 54 µM in the data set with AZT-R HIV (setting [7]), 3.3 ± 0.7 µM at wt HIV-1 RT RNase H and above 100 µM at HIV-1 RT DNA polymerase. Moreover, the CC50 in the data set on HOS cells [1] turned out to be 120 µM; in the data set with HOS cells [2], 67 µM. Further, in the data set on HOS cells [2] (70 μM, one or two assays), the “% ATP relative to untreated HOS” value is 87^a %.
Regarding `Cc1ccnc2c1NC(=O)c1cccnc1N2C1CC1` [NVP, nevirapine, reference compound], the “reduction of infectivity of the virus stock” value in the data set with WT HIV (40 nM NVP, HOS cells) is ~ 60%. Further, in the data set with AZT-R HIV (Human immunodeficiency virus 1, HOS, read-out: IC50 of NVP for blocking replication), the IC50 was determined as 0.027 ± 0.001 µM.
In the case of `[N-]=[N+]=[N-].[Na+]` [NaN3, sodium azide, reference compound], the “effect of NaN3 on the IC50 for AZT” value in the data set on WT HIV and in the data set on AZT-R HIV was “no significant effect” in each case. Also, the “% ATP relative to untreated HOS” value in the data set on HOS cells [2] (0.5 mM) was determined as 31 ± 8%. Moreover, the “reduction of the level of ATP in HOS cells” value in the data set with HOS cells [2] (0.5 mM NaN3) is ~ 70%.
